Test results reported in ChEMBL document CHEMBL1125001, “Selective inhibition of urokinase by substituted phenylguanidines: quantitative structure-activity relationship analyses” (J Med Chem, 1990).
pKi: −log10 of the molar value.

Tests used:
[1] = biological target: Plasma kallikrein (Homo sapiens) (UniProt P03952); assay: Inhibition against human plasma Kallikrein at 2 mM; assay type: cell-free
How it was run: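 Human plasma kallikrein in 50 mM Tris/HCl, 100 mM NaCl, pH 8.44, with H-D-Pro-Phe-Arg-p-nitroanilide (S-2302) as chromogenic substrate. Percent inhibition was taken at 2.0 mM inhibitor against 0.1 mM S-2302 (Km = 0.604 mM).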

[2] = biological target: T1, Tissue-type plasminogen activator (Homo sapiens, UniProt P00750); assay: Inhibition against Tissue plasminogen activator at 1 mM
How it was run: (§1)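 Tissue-type plasminogen activator assayed by chromogenic amidolysis of H-D-Ile-Pro-Arg-p-nitroanilide (S-2288) in 0.2 M Tris/AcOH, pH 8.00. Percent inhibition was measured at 1.0 mM inhibitor against 0.3 mM S-2288 (Km = 0.673 mM). Separate Ki work used 0.1–0.9 mM S-2288.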
Target sequence in this assay (P00750 36-562 limits assumed): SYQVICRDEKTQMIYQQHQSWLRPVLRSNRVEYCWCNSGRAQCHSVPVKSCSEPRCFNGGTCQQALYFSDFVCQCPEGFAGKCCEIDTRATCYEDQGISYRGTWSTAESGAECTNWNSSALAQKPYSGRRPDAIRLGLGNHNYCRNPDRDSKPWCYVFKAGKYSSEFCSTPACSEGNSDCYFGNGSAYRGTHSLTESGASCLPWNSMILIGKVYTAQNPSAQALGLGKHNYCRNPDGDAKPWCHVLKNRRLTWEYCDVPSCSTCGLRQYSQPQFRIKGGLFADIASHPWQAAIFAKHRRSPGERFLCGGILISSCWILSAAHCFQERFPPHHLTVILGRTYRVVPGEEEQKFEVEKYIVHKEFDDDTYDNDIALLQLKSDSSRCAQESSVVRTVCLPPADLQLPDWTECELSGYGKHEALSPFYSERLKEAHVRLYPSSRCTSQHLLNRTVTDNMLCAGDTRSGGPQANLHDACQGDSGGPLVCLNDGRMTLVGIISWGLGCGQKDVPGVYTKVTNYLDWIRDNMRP

[3] = biological target: T2, Urokinase-type plasminogen activator (Homo sapiens, UniProt P00749); assay: log1/Ki value was calculated against Urokinase-type plasminogen activator; details: read-out: Log 1/Ki (converted)
Serine protease 1 [4] = biological target: T3, Serine protease 1 (Bos taurus, UniProt P00760); assay: Inhibition against Trypsin
T3 sequence (P00760 whole entry): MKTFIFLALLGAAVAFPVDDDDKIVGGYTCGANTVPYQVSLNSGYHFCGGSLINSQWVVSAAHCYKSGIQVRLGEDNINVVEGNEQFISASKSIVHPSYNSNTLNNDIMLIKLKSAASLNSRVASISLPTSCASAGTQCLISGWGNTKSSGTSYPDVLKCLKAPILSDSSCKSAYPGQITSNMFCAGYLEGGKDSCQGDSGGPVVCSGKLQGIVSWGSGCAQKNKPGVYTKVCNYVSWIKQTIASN

Serine protease 1 [5] = biological target: T3, Serine protease 1; assay: log1/Ki value was calculated against Trypsin; details: read-out: Log 1/Ki (converted)
[6] = biological target: Prothrombin (Homo sapiens) (UniProt P00734); assay: Inhibition against human plasma thrombin at 1.0 mM; assay type: cell-free
How it was run: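 Highly purified human plasma thrombin in 0.2 M Tris/AcOH, pH 8.00, with H-D-Ile-Pro-Arg-p-nitroanilide (S-2288) as chromogenic substrate. Inhibition was measured at 1.0 mM inhibitor against 7.0 µM S-2288 (Km = 7.10 µM).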

[7] = biological target: T2, Urokinase-type plasminogen activator; assay: Inhibition against Urokinase-type plasminogen activator
Plasminogen = Plasminogen (Homo sapiens, UniProt P00747); assay: Inhibition against human plasmin was determined at 0.5 mM
How it was run: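 Human plasmin chromogenic amidolysis assay with substrate S-2251. Inhibition was measured at 0.5 mM inhibitor against 0.3 mM S-2251 (Km = 0.664 mM).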

[8] = biological target: T1, Tissue-type plasminogen activator; assay: The compound was tested for its inhibition against Tissue plasminogen activator at 1 mM when assayed against 0.3 mM S-2288 (Km = 0.673 mM); how it was run: as §1
Target sequence in this assay (P00750 whole entry): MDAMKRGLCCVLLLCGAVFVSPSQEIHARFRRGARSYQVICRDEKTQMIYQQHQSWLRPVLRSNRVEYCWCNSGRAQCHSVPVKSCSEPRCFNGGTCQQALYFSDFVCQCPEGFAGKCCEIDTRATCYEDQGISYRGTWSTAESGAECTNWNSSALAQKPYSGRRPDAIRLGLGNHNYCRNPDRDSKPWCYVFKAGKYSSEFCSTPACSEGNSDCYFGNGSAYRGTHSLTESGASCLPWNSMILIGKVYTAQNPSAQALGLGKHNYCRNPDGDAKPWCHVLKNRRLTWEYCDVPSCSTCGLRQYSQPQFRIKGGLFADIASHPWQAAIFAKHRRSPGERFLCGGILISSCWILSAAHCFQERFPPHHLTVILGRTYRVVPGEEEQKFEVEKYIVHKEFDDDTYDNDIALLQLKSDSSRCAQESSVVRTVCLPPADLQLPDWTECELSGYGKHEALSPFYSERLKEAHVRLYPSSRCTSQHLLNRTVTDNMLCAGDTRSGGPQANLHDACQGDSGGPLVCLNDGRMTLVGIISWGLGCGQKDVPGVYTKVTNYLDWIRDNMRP

Chain of Plasma kallikrein (Homo sapiens) (P03952 20-390 limits assumed): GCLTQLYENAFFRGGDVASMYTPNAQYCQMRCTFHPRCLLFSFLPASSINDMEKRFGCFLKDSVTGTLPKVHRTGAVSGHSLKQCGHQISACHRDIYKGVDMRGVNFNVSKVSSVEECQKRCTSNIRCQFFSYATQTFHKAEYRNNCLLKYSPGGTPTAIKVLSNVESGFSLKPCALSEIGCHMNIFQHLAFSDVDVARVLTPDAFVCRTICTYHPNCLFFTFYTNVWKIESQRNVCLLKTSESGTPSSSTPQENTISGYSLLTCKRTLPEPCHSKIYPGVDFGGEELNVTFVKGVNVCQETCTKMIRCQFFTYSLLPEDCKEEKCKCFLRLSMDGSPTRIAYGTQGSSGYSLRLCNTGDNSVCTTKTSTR
Chain of Plasma kallikrein (Homo sapiens) (P03952 391-638 limits assumed): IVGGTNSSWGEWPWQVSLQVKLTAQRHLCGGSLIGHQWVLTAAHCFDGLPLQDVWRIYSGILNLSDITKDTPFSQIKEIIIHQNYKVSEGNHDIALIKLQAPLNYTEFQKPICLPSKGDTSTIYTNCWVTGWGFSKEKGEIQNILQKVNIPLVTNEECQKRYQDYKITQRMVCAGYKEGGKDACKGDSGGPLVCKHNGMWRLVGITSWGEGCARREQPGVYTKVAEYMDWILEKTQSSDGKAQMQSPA
Chain of Plasminogen (P00747 97-580 limits assumed): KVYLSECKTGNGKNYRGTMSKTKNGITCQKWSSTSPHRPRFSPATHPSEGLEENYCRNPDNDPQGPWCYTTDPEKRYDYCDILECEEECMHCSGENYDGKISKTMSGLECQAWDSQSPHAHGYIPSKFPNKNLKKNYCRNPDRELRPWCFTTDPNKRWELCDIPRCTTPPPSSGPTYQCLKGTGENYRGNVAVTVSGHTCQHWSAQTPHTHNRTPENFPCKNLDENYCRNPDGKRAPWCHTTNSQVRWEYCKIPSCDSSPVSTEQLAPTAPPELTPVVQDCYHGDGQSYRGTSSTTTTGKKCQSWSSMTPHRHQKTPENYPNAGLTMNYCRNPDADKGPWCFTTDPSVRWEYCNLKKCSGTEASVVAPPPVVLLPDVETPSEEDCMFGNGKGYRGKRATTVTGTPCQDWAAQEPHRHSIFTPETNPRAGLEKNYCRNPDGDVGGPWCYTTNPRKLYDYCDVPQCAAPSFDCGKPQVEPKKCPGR
Chain of Plasminogen (P00747 581-810 limits assumed): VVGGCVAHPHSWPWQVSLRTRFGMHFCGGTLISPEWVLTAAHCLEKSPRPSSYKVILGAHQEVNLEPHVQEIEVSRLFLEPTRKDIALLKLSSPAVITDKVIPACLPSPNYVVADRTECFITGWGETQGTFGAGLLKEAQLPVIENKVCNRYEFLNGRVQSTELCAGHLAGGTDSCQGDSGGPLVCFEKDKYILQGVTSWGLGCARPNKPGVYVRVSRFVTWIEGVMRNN

Row | inhibition [1] [%] | inhibition [2] [%] | Ki [3] [µM] | pKi (Serine protease 1 [4]) | Ki (Serine protease 1 [5]) [µM] | inhibition [6] [%] | pKi [7] | pKi (Plasminogen) | pKi [8] | Compound
1 | < 30 | < 45 | 259 | 2.45 | 3550 | < 10 | 3.59 |  |  | Cc1ccccc1NC(=N)N
2 | < 30 | < 45 |  |  |  | < 10 |  |  |  | N=C(N)Nc1cccc(Cl)c1
3 | < 30 | < 45 |  |  |  | < 10 |  |  |  | N=C(N)Nc1ccccc1[N+](=O)[O-]
4 | < 30 | < 45 | 136 | 3.06 | 881 | < 10 | 3.87 |  |  | COc1ccccc1NC(=N)N
5 | < 30 | < 45 | 15.6 | 3.50 | 318 | < 10 | 4.81 |  |  | Cc1ccc(NC(=N)N)cc1
6 | < 30 |  | 20.6 | 3.79 | 163 | < 10 | 4.69 | 2.58 | 3.13 | N=C(N)Nc1ccccc1 [PHENYLGUANIDINE]
7 | < 30 | < 45 | 6.07 | 3.92 | 120 | < 10 | 5.22 |  |  | N=C(N)Nc1ccc(Cl)cc1
8 | < 30 |  | 20.6 | 3.45 | 352 | < 10 | 4.69 |  |  | N=C(N)Nc1ccc([N+](=O)[O-])cc1
9 | < 30 | < 45 |  |  |  | < 10 |  |  |  | N=C(N)Nc1cccc(C(F)(F)F)c1
10 | < 30 | < 45 | 1450 | 3.19 | 652 | < 10 | 2.84 |  |  | COC(=O)c1ccc(NC(=N)N)cc1
11 |  | < 45 | 1320 | 2.31 | 4920 |  | 2.88 |  |  | N=C(N)Nc1ccc(/C=C/C(=O)O)cc1
12 | < 30 | < 45 | 676 | 2.23 | 5890 | < 10 | 3.17 |  |  | COc1ccc(NC(=N)N)cc1
13 |  |  | 419 | 1.97 | 10700 |  | 3.38 |  |  | NC(N)=Nc1cccc(C(F)(F)F)c1
14 | < 30 | < 45 | 745 | 2.00 | 10000 | < 10 | 3.13 |  |  | N=C(N)Nc1ccc(C(=O)O)cc1 [4-GUANIDINO-BENZOIC ACID]
15 | < 30 | < 45 | 388 | 2.93 | 1180 | < 10 | 3.41 |  |  | N=C(N)Nc1ccccc1N
16 | < 30 | < 45 | 30.7 | 2.56 | 2780 | < 10 | 4.51 |  |  | N=C(N)Nc1ccc(Br)cc1
17 | < 30 | < 45 | 6.49 | 4.20 | 63.1 | < 10 | 5.19 |  |  | N=C(N)Nc1ccc(C(F)(F)F)cc1
18 | < 30 | < 45 |  |  |  | < 10 |  |  |  | N=C(N)Nc1ccccc1Cl
19 | < 30 | < 45 | 72.4 | 3.09 | 807 | < 10 | 4.14 |  |  | N=C(N)Nc1ccc(F)cc1
20 |  |  | 61.7 | 2.96 | 1100 |  | 4.21 |  |  | NC(N)=Nc1cccc(Cl)c1
21 | < 30 | < 45 | 90.8 | 2.24 | 5770 | < 10 | 4.04 |  |  | CCc1ccc(NC(=N)N)cc1
22 |  |  | 103 | 3.05 | 897 |  | 3.99 |  |  | NC(N)=Nc1ccccc1Cl
23 |  |  | 54.3 | 3.88 | 133 |  | 4.27 |  |  | NC(N)=Nc1ccccc1[N+](=O)[O-]
